{"source": "ChEMBL document CHEMBL1136530", "about": "“Synthesis, stereochemical assignment and biological activity of a novel series of C-4\" modified aza-macrolides” (2003)", "type_in_all_cases": "functional", "key": {"Escherichia coli": {"tested_on": "Escherichia coli", "assay": "Minimum inhibitory concentration against Escherichia coli"}, "Mus musculus": {"tested_on": "Mus musculus", "assay": "In vivo effective dose against Pasteurella multocida infection in mouse", "in_short": "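Mice infected with P. multocida serotype 5A. Subcutaneous dosing 0.5 h post-infection at 5 to 80 mg/kg. ED50 calculated from the number of mice surviving four days after infection.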"}, "Pasteurella multocida": {"tested_on": "Pasteurella multocida", "assay": "Minimum inhibitory concentration against Pasteurella multocida", "in_short": "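P. multocida strain 59A0067 (turkey origin), grown overnight on BHI plates; colonies in saline at OD625 0.09 (0.5 McFarland), diluted 1:100 in BHI broth. Two-fold serial dilutions in BHI microdilution, about 5×10⁵ cfu/mL final, 37 °C for 18 h. MIC is the lowest concentration with A600 ≤ 0.025.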"}}, "data": [{"smiles": "CC[C@H]1OC(=O)[C@H](C)[C@@H](O[C@H]2C[C@@](C)(OC)[C@@](O)(C#CCOC)[C@H](C)O2)[C@H](C)[C@@H](O[C@@H]2O[C@H](C)C[C@H](N(C)C)[C@H]2O)[C@](C)(O)C[C@@H](C)CN[C@H](C)[C@@H](O)[C@]1(C)O", "values": [{"measurement": "MIC", "setting": "Escherichia coli", "value": 3.13, "unit": "µg/mL"}, {"measurement": "ED50", "setting": "Mus musculus", "value": 20, "unit": "mg/kg"}, {"measurement": "MIC", "setting": "Pasteurella multocida", "value": 0.2, "unit": "µg/mL"}]}]}
